pIC50: −log10 of the molar value.
Experiments:
KM12 = test: Anticancer activity against human KM12 cells; assay type: functional
How it was run: (§1)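 Values come from the NCI 60-cell-line human tumour panel, run on a single analog. Cytostatic and cytotoxic responses were read for each cell line across graded molar concentrations of that compound.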

TK-10 = test: Anticancer activity against human TK10 cells; assay type: functional; how it was run: as §1
SNB-19 = test: Anticancer activity against human SNB19 cells; assay type: functional; how it was run: as §1
SN12C = test: Anticancer activity against human SN12C cells; assay type: functional; how it was run: as §1
CAKI-1 = test: Cytostatic activity against human Caki1 cells assessed as inhibition of cell proliferation after 96 hrs by coulter counting analysis; assay type: functional, cell-based; conditions: CAKI-1, 96 h
How it was run: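 Anti-proliferative testing extended to human kidney Caki-1 and human liver Huh-7 tumour cells. The value reported is the IC50, the concentration that inhibits tumour cell growth by 50%.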

HT-29 = test: Anticancer activity against human HT-29 cells; assay type: functional; how it was run: as §1
SF-268 = test: Anticancer activity against human SF268 cells; assay type: functional; how it was run: as §1
CCRF-CEM = test: Anticancer activity against human CCRF-CEM cells; assay type: functional; how it was run: as §1
[1] = Anticancer activity against human OVCAR8 cells; assay type: functional; how it was run: as §1
MDA-MB-435 = test: Anticancer activity against human MDA-MB-435 cells; assay type: functional; how it was run: as §1
HOP-62 = test: Anticancer activity against human HOP62 cells; assay type: functional; how it was run: as §1
COLO 205 = test: Anticancer activity against human COLO205 cells; assay type: functional; how it was run: as §1
SK-MEL-5 = test: Anticancer activity against human SK-MEL-5 cells; assay type: functional; how it was run: as §1
[2] = Anticancer activity against human BT549 cells; assay type: functional; how it was run: as §1
K562 = test: Anticancer activity against human K562 cells; assay type: functional; how it was run: as §1
PC-3 = test: Anticancer activity against human PC3 cells; assay type: functional; how it was run: as §1
U-251 = test: Anticancer activity against human U251 cells; assay type: functional; how it was run: as §1
Malme-3M = test: Anticancer activity against human MALME-3M cells; assay type: functional; how it was run: as §1
NCI-H322M = test: Anticancer activity against human NCI-H322M cells; assay type: functional; how it was run: as §1
[3] = Anticancer activity against human HCT15 cells; assay type: functional; how it was run: as §1
[4] = read-out: pLC50 (the source's name) (converted)

CC(C)(C)OC(=O)N[C@@H](Cc1ccccc1)C(=O)N(Cc1ccccc1)C1(C(=O)NCc2ccccc2)CCN(Cc2ccccc2)CC1
GI50 (KM12): 4.17 µM
CC50 (KM12; [4]): > 100 µM
TGI (KM12; read-out: pTGI): > 100 µM
GI50 (TK-10): 3.16 µM
CC50 (TK-10; [4]): > 100 µM
TGI (TK-10; read-out: pTGI (converted)): 70.8 µM
GI50 (SNB-19): 5.25 µM
CC50 (SNB-19; [4]): > 100 µM
TGI (SNB-19; read-out: pTGI): > 100 µM
GI50 (SN12C): 3.47 µM
CC50 (SN12C; [4]): > 100 µM
TGI (SN12C; read-out: pTGI): > 100 µM
pIC50 (CAKI-1): 5.02
GI50 (HT-29): 2.14 µM
CC50 (HT-29; [4]): 57.5 µM
TGI (HT-29; read-out: pTGI (converted)): 6.76 µM
GI50 (SF-268): 4.9 µM
CC50 (SF-268; [4]): > 100 µM
TGI (SF-268; read-out: pTGI): > 100 µM
GI50 (CCRF-CEM): 3.31 µM
CC50 (CCRF-CEM; [4]): > 100 µM
TGI (CCRF-CEM; read-out: pTGI): > 100 µM
GI50 ([1]; OVCAR-8): 3.47 µM
CC50 ([1]; OVCAR-8, read-out: pLC50 (the source's name) (converted)): > 100 µM
TGI ([1]; OVCAR-8, read-out: pTGI): > 100 µM
GI50 (MDA-MB-435): 3.02 µM
CC50 (MDA-MB-435; [4]): > 100 µM
TGI (MDA-MB-435; read-out: pTGI): > 100 µM
GI50 (HOP-62): 3.89 µM
CC50 (HOP-62; [4]): > 100 µM
TGI (HOP-62; read-out: pTGI): > 100 µM
GI50 (COLO 205): 1.66 µM
CC50 (COLO 205; [4]): 6.61 µM
TGI (COLO 205; read-out: pTGI (converted)): 3.31 µM
GI50 (SK-MEL-5): 1.74 µM
CC50 (SK-MEL-5; [4]): 6.31 µM
TGI (SK-MEL-5; read-out: pTGI (converted)): 3.31 µM
GI50 ([2]; BT-549): 2.09 µM
CC50 ([2]; BT-549, read-out: pLC50 (the source's name) (converted)): > 100 µM
TGI ([2]; BT-549, read-out: pTGI (converted)): 7.94 µM
GI50 (K562): 3.39 µM
CC50 (K562; [4]): > 100 µM
TGI (K562; read-out: pTGI): > 100 µM
GI50 (PC-3): 2.45 µM
CC50 (PC-3; [4]): > 100 µM
TGI (PC-3; read-out: pTGI): > 100 µM
GI50 (U-251): 3.16 µM
CC50 (U-251; [4]): > 100 µM
TGI (U-251; read-out: pTGI): > 100 µM
GI50 (Malme-3M): 3.02 µM
CC50 (Malme-3M; [4]): > 100 µM
TGI (Malme-3M; read-out: pTGI (converted)): 10 µM
GI50 (NCI-H322M): 9.33 µM
CC50 (NCI-H322M; [4]): > 100 µM
TGI (NCI-H322M; read-out: pTGI): > 100 µM
GI50 ([3]; HCT-15): 3.16 µM
CC50 ([3]; HCT-15, read-out: pLC50 (the source's name) (converted)): > 100 µM
TGI ([3]; HCT-15, read-out: pTGI): > 100 µM

From ChEMBL document CHEMBL3286189, “Discovery and SAR studies of a novel class of cytotoxic 1,4-disubstituted piperidines via Ugi reaction” (Eur J Med Chem, 2014)
